Test results published in ChEMBL document CHEMBL1148736, “N-Acylthiadiazolines, a new class of liver X receptor agonists with selectivity for LXRbeta” (J Med Chem, 2007).
Calls of active or inactive are those of the source. The calls are words filed in the database; no cut-off is given here.

Experiments:
[1] = AUC in C57BL/6 mouse at 20 mg/kg, po; type: ADME, organism-based; parameters: dose 20 mg/kg, route oral; conditions: plasma
How it was run: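 Mouse PK study, IV and PO; compound formulated at 2.5 mg/mL in PEG300/Tween 80 (4:1). IV dose 5 mpk (AUC, Cmax, clearance, Vss); oral dose 20 mpk (AUC, Cmax, bioavailability, t1/2).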

[2] = target: T1, Oxysterols receptor LXR-beta (Homo sapiens, UniProt P55055); experiment: Agonist activity at GAL-linked human LXRbeta expressed in THP1 cells assessed as stimulation of co-activator recruitment by FRET assay; type: functional
T1 sequence (P55055 whole entry): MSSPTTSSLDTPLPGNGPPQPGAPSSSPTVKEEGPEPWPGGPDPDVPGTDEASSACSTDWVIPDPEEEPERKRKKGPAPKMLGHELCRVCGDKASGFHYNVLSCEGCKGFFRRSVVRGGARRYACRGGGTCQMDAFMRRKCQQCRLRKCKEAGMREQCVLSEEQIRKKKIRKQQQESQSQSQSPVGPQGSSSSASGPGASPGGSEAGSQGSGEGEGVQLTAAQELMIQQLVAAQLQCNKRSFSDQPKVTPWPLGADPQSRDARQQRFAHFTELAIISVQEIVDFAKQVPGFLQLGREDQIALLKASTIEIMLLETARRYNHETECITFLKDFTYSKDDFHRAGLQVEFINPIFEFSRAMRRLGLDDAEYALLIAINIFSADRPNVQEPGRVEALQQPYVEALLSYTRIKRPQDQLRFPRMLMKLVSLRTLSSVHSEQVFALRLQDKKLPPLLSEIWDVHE
How it was run: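 Cell-free TR-FRET coactivator recruitment: 20 nM His-tagged hLXRα or hLXRβ, 300 nM biotinylated SRC-1 peptide, Eu-anti-His antibody, APC-streptavidin. 12-point curves from 20 µM; 1 h at 37 °C. Duplicate. %E = maximal coactivator recruitment relative to reference dual agonist in same experiment.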

[3] = system: THP-1; experiment: Increase in ABCA1 gene expression in THP1 cells at 10 uM relative to GW-3965; type: functional, Homo sapiens
How it was run: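 THP-1 cells differentiated with 40 ng/mL PMA for 1 day, then switched to RPMI with 2% lipoprotein-deficient FBS. Compound added 6 h later at 1 or 10 µM in DMSO, incubated 24 h. ABCA1 mRNA by one-step TaqMan qRT-PCR, triplicate, multiplexed with 36B4; fold induction vs DMSO, expressed relative to reference dual agonist.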

[4] = system: Macrophage; experiment: Induction of ABCA1 gene expression in LXRalpha and LXRbeta deficient mouse macrophages; type: functional, cell-based
How it was run: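 Thioglycollate-elicited peritoneal macrophages from LXR-null mice, plated 24 h. Treated as for THP-1 without PMA: 2% lipoprotein-deficient serum medium, compound in DMSO for 24 h. ABCA1 mRNA by TaqMan qRT-PCR with 36B4 control, fold vs DMSO. Two concentrations used.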

[5] = system: Liver; experiment: Effect on SREBP1c gene expression in C57BL/6 mouse liver; type: functional, tissue-based
How it was run: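 Male C57BL/6 mice, 10 weeks old, chow-fed, gavaged daily with vehicle or compound (20–200 mpk) for 3 days. Fasted overnight before the last dose; killed 3 h later. Tissue RNA analysed by TaqMan qRT-PCR.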

[6] = target: T2, Nuclear receptor subfamily 1 group I member 2 (Homo sapiens, UniProt O75469); experiment: Activity at PXR by cell based assay; type: functional
T2 sequence (O75469 whole entry): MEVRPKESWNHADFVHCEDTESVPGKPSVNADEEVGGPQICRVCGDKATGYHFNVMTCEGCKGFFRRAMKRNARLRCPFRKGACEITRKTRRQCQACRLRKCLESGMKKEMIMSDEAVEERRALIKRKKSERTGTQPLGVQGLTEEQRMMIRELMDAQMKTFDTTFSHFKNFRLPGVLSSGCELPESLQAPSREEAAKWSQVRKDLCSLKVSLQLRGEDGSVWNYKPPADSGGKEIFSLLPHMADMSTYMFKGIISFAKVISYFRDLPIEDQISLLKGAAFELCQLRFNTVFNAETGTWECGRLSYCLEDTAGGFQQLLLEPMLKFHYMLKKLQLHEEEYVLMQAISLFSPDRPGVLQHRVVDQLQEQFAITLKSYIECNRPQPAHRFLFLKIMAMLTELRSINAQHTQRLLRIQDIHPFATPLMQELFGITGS

[7] = target: T3, Glucocorticoid receptor (Homo sapiens) (UniProt P04150); experiment: Activity at GR by cell based assay; type: functional
T3 sequence (whole entry): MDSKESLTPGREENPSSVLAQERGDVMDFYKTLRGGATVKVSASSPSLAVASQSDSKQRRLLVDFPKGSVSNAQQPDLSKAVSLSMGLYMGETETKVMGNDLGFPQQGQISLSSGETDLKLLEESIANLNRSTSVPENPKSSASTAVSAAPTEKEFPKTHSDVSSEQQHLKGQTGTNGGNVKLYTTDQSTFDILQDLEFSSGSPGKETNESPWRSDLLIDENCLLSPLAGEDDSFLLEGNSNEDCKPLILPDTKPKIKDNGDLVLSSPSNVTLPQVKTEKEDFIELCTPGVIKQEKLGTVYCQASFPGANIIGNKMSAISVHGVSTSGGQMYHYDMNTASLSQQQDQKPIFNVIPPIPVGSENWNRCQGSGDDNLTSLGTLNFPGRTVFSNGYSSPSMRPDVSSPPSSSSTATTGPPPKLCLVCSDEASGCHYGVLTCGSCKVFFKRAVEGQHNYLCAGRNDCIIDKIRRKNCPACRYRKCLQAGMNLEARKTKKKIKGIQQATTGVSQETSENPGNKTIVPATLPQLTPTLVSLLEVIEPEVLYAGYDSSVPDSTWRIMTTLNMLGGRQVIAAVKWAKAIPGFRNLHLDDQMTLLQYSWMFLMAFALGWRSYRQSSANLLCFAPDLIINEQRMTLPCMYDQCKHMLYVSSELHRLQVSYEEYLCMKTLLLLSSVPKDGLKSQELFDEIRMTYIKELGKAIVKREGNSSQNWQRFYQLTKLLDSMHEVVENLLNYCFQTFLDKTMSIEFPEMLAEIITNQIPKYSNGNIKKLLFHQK

[8] = Stability in human liver microsomes at 1 uM after 30 mins; type: ADME, Microsome; conditions: read-out: Stability
How it was run: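 Incubated at 1 µM with human liver microsomes; percent parent remaining measured at 30 min.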

COc1cccc(C2SC(c3ccc(Cl)cc3)=NN2C(=O)c2c(F)cc(F)cc2F)c1OC (racemic)
AUC [1]: 7920 ng·h/mL | EC50 [2]: 250 nM | Activity [3]: 59% | Activity [4]: inactive | Activity [5]: inactive | Activity [6]: Not Active | Activity [7]: inactive | remaining at 0.5 h, 1 µM [8]: 70%
